ChEMBL document CHEMBL2010803, “Novel NSAID 1-acyl-4-cycloalkyl/arylsemicarbazides and 1-acyl-5-benzyloxy/hydroxy carbamoylcarbazides as potential anticancer agents and antioxidants” (Eur J Med Chem, 2012)
The source made the active and inactive calls. The rule behind the calls is not given here.

Tests used:
[1] = system: Radical scavenging activity; assay: Antioxidant activity assessed as DPPH free radical scavenging activity at 100 uM after 60 mins by spectrophotometric analysis; assay type: functional
How it was run: (§1)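 0.05 mM DPPH in absolute ethanol mixed with an equal volume of compound in DMSO (final 100 μM). Shaken and left 20 or 60 min, then absorbance read at 517 nm and percent activity calculated. Three replicates, averaged.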

[2] = system: HaCaT; assay: Cytostatic activity against human HaCaT cells after 72 hrs by MTT assay; assay type: ADME, cell-based
How it was run: (§2)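 Monolayers in DMEM with 10% FBS, 2 mM L-glutamine and penicillin/streptomycin, 37 °C, 5% CO2. Seeded at 1–3 × 10^4 cells/ml, then compound added in tenfold dilutions (10⁻⁸–10⁻⁴ M) for 72 h. MTT read at 570 nm; percent growth taken against time-zero and untreated controls. IC50 by linear regression; quadruplicate, at least two experiments.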

[3] = system: Felid alphaherpesvirus 1; assay: Antiviral activity against Feline herpesvirus infected in feline CRFK cells assessed as inhibition of virus-induced cytopathic effect at 0.32 to 100 uM; assay type: functional, organism-based
How it was run: (§3)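 Confluent cell cultures were infected with 100 CCID50 of virus in the presence of test compound at 100, 40, 8, 1.6 and 0.32 μM. Cytopathic effect was scored once it was complete in untreated infected controls.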

[4] = system: MCF7; assay: Selectivity ratio of IC50 for human HaCaT cells to IC50 for human MCF7 cells
[5] = system: Human respirovirus 3; assay: Antiviral activity against Parainfluenza virus 3 infected in african green monkey Vero cells assessed as inhibition of virus-induced cytopathic effect at 0.32 to 100 uM; assay type: functional, organism-based; how it was run: as §3
[6] = system: NCI-H460; assay: Cytostatic activity against human NCI-H460 cells after 72 hrs by MTT assay; assay type: functional, cell-based; conditions: NCI-H460, 72 h; how it was run: as §2
[7] = system: Feline coronavirus; assay: Antiviral activity against Feline coronavirus infected in feline CRFK cells assessed as inhibition of virus-induced cytopathic effect at 0.32 to 100 uM; assay type: functional, organism-based; how it was run: as §3
[8] = system: HCT-116; assay: Cytostatic activity against human HCT116 cells after 72 hrs by MTT assay; assay type: functional, cell-based; conditions: HCT-116, 72 h; how it was run: as §2
[9] = system: Glycine max; assay: Inhibition of soybean LOX assessed as conversion of sodium linoleate to 13- hydroperoxylinoleic acid at 100 uM
[10] = system: Human immunodeficiency virus 1; assay: Antiviral activity against HIV1 3B infected in human CEM cells assessed as inhibition of virus-induced CEM giant cell formation at 0.32 to 100 uM after 4 days; assay type: functional, organism-based; conditions: CCRF-CEM
How it was run: (§4)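 CEM cells (~3 × 10^5 cells/cm³) exposed to 100 CCID50/ml of virus and seeded into wells holding compound dilutions. Incubated 4 days at 37 °C, then giant cell formation examined microscopically.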

[11] = system: L1210; assay: Selectivity ratio of IC50 for human HaCaT cells to IC50 for mouse L1210 cells
[12] = Antioxidant activity assessed as inhibition of AAPH-induced linoleic acid lipid peroxidation by measuring conjugated diene hydroperoxide level; assay type: functional; set-up: concentration or dose not given beside the values; conditions: dose or concentration not given here
How it was run: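 Linoleic acid sodium salt (10 μL of 16 mM) in 0.05 M phosphate buffer pH 7.4 at 37 °C. Oxidation started under air with 50 μL of 40 mM AAPH. Conjugated diene hydroperoxide formation followed as absorbance rise at 234 nm; control contains the same DMSO level. At least triplicate.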

[13] = system: NCI-H460; assay: Selectivity ratio of IC50 for human HaCaT cells to IC50 for human NCI-H460 cells
[14] = system: Coxsackievirus B4; assay: Antiviral activity against Coxsackievirus B4 infected in human cervix carcinoma cells assessed as inhibition of virus-induced cytopathic effect at 0.32 to 100 uM; assay type: functional, organism-based; how it was run: as §3
[15] = system: Human immunodeficiency virus 2; assay: Antiviral activity against HIV2 ROD infected in human CEM cells assessed as inhibition of virus-induced CEM giant cell formation at 0.32 to 100 uM after 4 days; assay type: functional, organism-based; conditions: ISOLATE ROD, CCRF-CEM; how it was run: as §4
[16] = system: MCF7; assay: Cytostatic activity against human MCF7 cells after 72 hrs by MTT assay; assay type: functional, cell-based; conditions: MCF7, 72 h; how it was run: as §2
[17] = system: HeLa; assay: Selectivity ratio of IC50 for human HaCaT cells to IC50 for human HeLa cells
[18] = system: Influenza A virus; assay: Antiviral activity against Influenza A virus H3N2 infected in MDCK cells assessed as inhibition of virus-induced cytopathic effect at 0.32 to 100 uM; assay type: functional, organism-based
How it was run: (§5)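 Confluent MDCK monolayers were infected in the presence of the compound at 100, 40, 8, 1.6 and 0.32 μM. Viral cytopathicity was scored once it was complete in untreated infected control cultures.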

[19] = system: L1210; assay: Cytostatic activity against mouse L1210 cells after 2 days by coulter counter analysis; assay type: functional, cell-based; conditions: L1210, 48 h
How it was run: (§6)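 300,000–500,000 cells/ml mixed 1:1 with compound dilutions and incubated at 37 °C for 2 days (L1210) or 3 days (CEM, HeLa). Cell number counted with a Coulter counter; HeLa trypsinized before counting.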

[20] = system: Vaccinia virus; assay: Antiviral activity against Vaccinia virus infected in human lung fibroblast assessed as inhibition of virus-induced cytopathic effect at 0.32 to 100 uM; assay type: functional, organism-based; conditions: Orthopoxvirus vaccinia
[21] = system: Mammalian orthoreovirus 1; assay: Antiviral activity against Reovirus-1 infected in african green monkey Vero cells assessed as inhibition of virus-induced cytopathic effect at 0.32 to 100 uM; assay type: functional, organism-based; how it was run: as §3
[22] = system: Human alphaherpesvirus 1; assay: Antiviral activity against HSV1 KOS infected in human lung fibroblast assessed as inhibition of virus-induced cytopathic effect at 0.32 to 100 uM; assay type: functional, organism-based; how it was run: as §3
[23] = system: Respiratory syncytial virus; assay: Antiviral activity against RSV infected in human cervix carcinoma cells assessed as inhibition of virus-induced cytopathic effect at 0.32 to 100 uM; assay type: functional, organism-based; how it was run: as §3
[24] = system: Radical scavenging activity; assay: Antioxidant activity assessed as DPPH free radical scavenging activity at 100 uM after 20 mins by spectrophotometric analysis; assay type: functional; how it was run: as §1
[25] = system: HeLa; assay: Cytostatic activity against human HeLa cells after 3 days by coulter counter analysis; assay type: functional, cell-based; conditions: 72 h; how it was run: as §6
[26] = system: CCRF-CEM; assay: Cytostatic activity against human CEM cells after 3 days by coulter counter analysis; assay type: functional, cell-based; conditions: 72 h; how it was run: as §6
[27] = system: HaCaT; assay: Selectivity ratio of IC50 for human HaCaT cells to IC50 for human HCT116 cells
[28] = system: Influenza A virus; assay: Antiviral activity against Influenza A virus H1N1 infected in MDCK cells assessed as inhibition of virus-induced cytopathic effect at 0.32 to 100 uM; assay type: functional, organism-based; how it was run: as §5
[29] = Inhibition of soybean LOX assessed as conversion of sodium linoleate to 13- hydroperoxylinoleic acid; set-up: species or system Glycine max
[30] = system: Vesicular stomatitis virus; assay: Antiviral activity against VSV infected in human lung fibroblast assessed as inhibition of virus-induced cytopathic effect at 0.32 to 100 uM; assay type: functional, organism-based
[31] = system: Influenza B virus; assay: Antiviral activity against Influenza B virus infected in MDCK cells assessed as inhibition of virus-induced cytopathic effect at 0.32 to 100 uM; assay type: functional, organism-based; how it was run: as §5
[32] = system: Vesicular stomatitis virus; assay: Antiviral activity against Vesicular stomatitis virus infected in human cervix carcinoma cells assessed as inhibition of virus-induced cytopathic effect at 0.32 to 100 uM; assay type: functional, organism-based
How it was run: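 Confluent human cervix carcinoma (HeLa) cultures received 100 CCID50 of VSV together with the compound at 100, 40, 8, 1.6 or 0.32 μM. Cytopathicity was read at the point of full CPE in infected, untreated control wells.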

[33] = system: Coxsackievirus B4; assay: Antiviral activity against Coxsackievirus B4 infected in african green monkey Vero cells assessed as inhibition of virus-induced cytopathic effect at 0.32 to 100 uM; assay type: functional, organism-based; how it was run: as §3
[34] = system: Sindbis virus; assay: Antiviral activity against Sindbis virus infected in african green monkey Vero cells assessed as inhibition of virus-induced cytopathic effect at 0.32 to 100 uM; assay type: functional, organism-based; how it was run: as §3
[35] = system: Punta Toro virus; assay: Antiviral activity against Punta Toro virus infected in african green monkey Vero cells assessed as inhibition of virus-induced cytopathic effect at 0.32 to 100 uM; assay type: functional, organism-based; how it was run: as §3
[36] = system: Human alphaherpesvirus 2; assay: Antiviral activity against HSV2 G infected in human lung fibroblast assessed as inhibition of virus-induced cytopathic effect at 0.32 to 100 uM; assay type: functional, organism-based; conditions: strain G; how it was run: as §3
[37] = system: HaCaT; assay: Selectivity ratio of IC50 for human HaCaT cells to IC50 for human CEM cells

CC(C(=O)NNC(=O)NC(c1ccccc1)c1ccccc1)c1cccc(Cc2ccccc2)c1 (configuration not stated)
Activity [1]: 9% | IC50 [2]: 11 µM | inhibition [3]: inactive | Ratio IC50 [4]: 2 | inhibition [5]: inactive | IC50 [6]: 4 µM | inhibition [7]: inactive | IC50 [8]: 8 µM | inhibition [9]: 96% | inhibition [10]: inactive | Ratio IC50 [11]: 2 | inhibition [12]: 88% | Ratio IC50 [13]: 2 | inhibition [14]: inactive | inhibition [15]: inactive | IC50 [16]: 5 µM | Ratio IC50 [17]: 2 | inhibition [18]: inactive | IC50 [19]: 19 µM | inhibition [20]: inactive | inhibition [21]: inactive | inhibition [22]: inactive | inhibition [23]: inactive | Activity [24]: 4% | IC50 [25]: 5 µM | IC50 [26]: 15 µM | Ratio IC50 [27]: 2 | inhibition [28]: inactive | IC50 [29]: 51.5 µM | inhibition [30]: inactive | inhibition [31]: inactive | inhibition [32]: inactive | inhibition [33]: inactive | inhibition [34]: inactive | inhibition [35]: inactive | inhibition [36]: inactive | Ratio IC50 [37]: 2
